Measurements published in publication PMC3908450 (Biological chemistry, 2011).
Read-outs that look alike come from different tables or passages of the source. Marks after values point to notes of the source that are not given here.

Assays:
mutant ataxin-3 protein [1] = assay: Inhibition of mutant ATX3 protein expression in patient fibroblasts GM06151; format: cell-based, human; details: PNA conjugates
In short: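 GM06151 fibroblasts (CAG 74 mutant/24 wild-type repeats) in MEM with 10% heat-inactivated FBS and 0.5% NEAA, 37 °C, 5% CO2, plated two days before dosing. Conjugate stocks heated 65 °C for 5 min, diluted in OptiMEM and added; medium replaced at 24 h; harvest typically day 4. 7.5% SDS-PAGE resolved mutant and wild-type ATX3 bands for western blotting, with β-actin also probed. Inhibition relative to control was fitted per replicate to get separate mutant and wild-type IC50s.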

mutant ataxin-3 protein [2] = details: PNA conjugate; GM06151 fibroblasts; ref Hue et al., 2009a; cited from earlier work

| Substance | Selectivity (wt IC50 versus mut IC50) (mutant ataxin-3 protein [1]) | Selectivity (wt IC50 versus mut IC50) (mutant ataxin-3 protein [2]) |
| --- | --- | --- |
| K8-GCTGCTG-K [REP7NK] | >1.7 fold | – |
| K8-GCTGCTGCTGCTG-K8 [REP13KK] | 1.8 fold | – |
| K8-GCTGCTGCTGCTGCTGCTG-K [REP19NK] | 3.4 fold | – |
| K-GCTGCTG-K8 [REP7] | 3.6 fold | – |
| K-GCTGCTGCT-K8 [REP9] | 3.0 fold | – |
| K-GCTGCTGCTGC-K8 [REP11] | 3.4 fold | – |
| K-GCTGCTGCTGCTG-K4 [REP13K4] | 2.3 fold | – |
| K-GCTGCTGCTGCTG-K6 [REP13K6] | 5.0 fold | – |
| K-GCTGCTGCTGCTG-K8 [REP13] | 2.2 fold | – |
| K-GCTGCTGCTGCTGCTG-K8 [REP16] | 2.4 fold | – |
| K-GCTGCTGCTGCTGCTGCTG-(Kpeptoid)8 [REP19P] | >2.2 fold | – |
| K-GCTGCTGCTGCTGCTGCTG-K8 [REP19] | – | 2.7 ^‡ fold |
| K-GCTGCTGCTGCTGCTGCTG-R8 [REP19R] | 1.6 fold | – |
| K-GCTGCTGCTGCTGCTGCTG-Spacer-K8 [REP19S] | 1.7 fold | – |
| R8-GCTGCTGCTGCTGCTGCTG-K [REP19NR] | 2.7 fold | – |
